Shown are actives, neighbours in structure and some others; about 6.4% of the full set was active somewhere.
Ecoli WT expand: growth inhibitors of wild-type E. coli, primary screen, strain BW25113, expanded library, OD600; AID 710, 2007; OD600 absorbance; growth inhibition, % at 100 µM; 98,000 tested, 0.15% active;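 active = growth inhibition above about 50% at one test dose, limit read from the data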;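 also: growth measured after 20 h incubation at 37 °C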
Lung fibro prol: antiproliferative effect on LL 47 fibroblasts – human, LL 47 cells, CellTiter-Glo luminescence, primary screen | 85,000 tested, 1.1% active | viability, % at 10 µM | LL 47 human lung fibroblast viability, ATP luminescence; active compounds read low | AID 719, 2007;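 active = viability at or below 50% in the single dose screen; inactive = viability above 50%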;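 also: compound exposure lasted 72 h before the ATP readout; 100% = median luminescence of untreated cell-only wells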
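Material: Human LL 47 lung fibroblast cells | Input: 1,150 cells/well | Buffer or medium: IMEM plus 15% FBS | Compound dosing: 0.1% DMSO in all compound wells | Times: Overnight cell rest, 72 h compound treatment at 37 °C | Signal: CellTiter-Glo luminescence measuring cellular ATP | Measure: % viability versus median cells-only luminescence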
Jurkat tox 60K: cytotoxicity toward Jurkat T cells, primary screen, cytotoxicity control, cell-based, Jurkat E6.1, 60K MLSMR library; Jurkat E6.1 viability, ATP luminescence, 48 h; inhibition, % at 4 µM; 56,000 tested, 1.2% active; AID 463, 2006;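 active = inhibition above the mean inhibition of all tested compounds plus 3 SD, cut at about 28% in these data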
HUVEC inhibit: inhibitors of HUVEC proliferation, primary screen, cell-based, 384-well | CellTiter-Glo luminescence, 72 h; active compounds read low | viability, % at 10 µM (by protocol) | 86,000 tested, 1.1% active;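 active = viability at or below 30%; inactive = viability above 30%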;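 also: 100% = median luminescence of DMSO-only cell control wells on each plate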
Ecoli tolC: growth inhibitors of E. coli tolC mutant, primary screen, strain BW25113 ΔtolC::kan, 384-well; OD615; growth inhibition, % at 10 µM (by protocol); 65,000 tested, 2.2% active;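 active = growth inhibition at or above a cutoff equal to the mean over every tested compound plus 3 SD, cut at about 60% in these data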;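 also: growth measured after 20 h incubation at 37 °C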
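System: E. coli ΔtolC::kan strain BW25113; Buffer or medium: LB broth supplemented with 50 µg/mL kanamycin; Compound: 10 µM final, single dose; Incubation: bacterial growth with compound for 20 h at 37 °C; Signal: A615 absorbance measurement; Evaluation: growth inhibition in percent.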
H69AR growth 86K: proliferation blockers of H69AR lung cancer cells, primary screen, cell-based, human, 86K library; 85,000 tested, 6% active; H69AR lung tumor viability, ATP luminescence, 72 h; active compounds read low; viability, % at 10 µM; AID 598, 2007;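 active = viability at or below 40%; inactive = viability above 40%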;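 also: multidrug resistant small cell line overexpressing MRP-1 efflux transporter; 100% = mean luminescence of untreated control wells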
Active calls of the source: *; . = not tested or not shown.

SMILES	Ecoli WT expand	Lung fibro prol	Jurkat tox 60K	HUVEC inhibit	Ecoli tolC	H69AR growth 86K
O=C(Nc1cccnc1)Nc1ccc(F)c(Cl)c1	61*	106	0	92	49	86
O=C(COc1ccc(Cl)cc1Cl)Nc1ccccn1	-1	48*	7	45	16	54
COc1cccc(NC(=O)C2CCCN(S(=O)(=O)c3cccc4cccnc34)C2)c1 (stereo not drawn)	-3	104	-1	88	24	82
CCOC(=O)c1c(C)[nH]c(C)c1C(=O)COC(=O)c1ccc(Cl)c(S(N)(=O)=O)c1	5	100	.	97	.	81
O=C(CCN1CCc2ccccc21)c1ccc2c(c1)OCCO2	-9	95	.	101	1	92
COc1ccc(C(=O)C(CN2CCCC2)c2ccccc2)cc1 (stereo not drawn)	16	10*	.	48	11	1.2*
Cc1ccc(-c2nnn(CC(=O)N(CC(=O)NC3CCCC3)c3cnc4ccccc4c3)n2)o1	-23	100	4	98	1	76
CCOc1ccc(N2C(=O)/C(=C/c3cc(OC)c(OC)c(OC)c3)N(CC(=O)OC)C2=S)cc1	-10	95	.	62	.	25*
c1ccc(CSc2nnc(-c3c[nH]c4ccccc34)o2)cc1	-11	106	-1	27*	-2	97
Cc1cccnc1Nc1nc(-c2ccc(O)c(O)c2)cs1	23	84	.	58	.	28*
CCOC(=O)N1CCN(CC(=O)Nc2c(C(=O)OC)[nH]c3ccc(Cl)cc23)CC1	0	88	31*	85	86*	51
Cc1cccc(Cl)c1OCCCCn1ccnc1	18	94	7	101	7	103
N#CCSc1nnc(Cc2cccc3ccccc23)n1C1CCCCC1	-5	98	-2	128	50	71
O=C(Nc1ccc2oc(-c3ccccc3)nc2c1)c1cccs1	.	91	.	84	.	39*
COc1cc2c(=O)n(Cc3ccccc3)c(=O)n(CC(=O)NCC3CCCO3)c2cc1OC (stereo not drawn)	-7	.	.	.	4	.
CC/C(O)=C(/C#N)c1nnc2n1CCCCC2	-8	99	-1	98	-17	96
COc1cccc(N2CCN(c3ncnc4c3cnn4-c3ccc(C)cc3C)CC2)c1	-9	33*	15	2.2*	30	56
CCn1c(Sc2ccc(N)cc2Cl)nc2ccccc21	11	94	5	108	23	34*
O=S(=O)(c1ccc2c(c1)OCCO2)N1CCN(c2nc3ccccc3s2)CC1	-3	.	12	.	7	.
O=C(Cc1n[nH]c(=O)c2ccccc12)OCC(=O)c1ccc2c(c1)OCCO2	-3	65	91*	44	19	24*
CCn1c(N2CCN(C(=O)C34CC5CC(CC(C5)C3)C4)CC2)nc2ccccc21	-2	96	6	102	65*	55
Cc1c(Cl)cccc1Nc1nc(N)nc(CN2CCc3ccccc3C2)n1	4	87	.	89	.	15*
Cc1ccc(C(=O)NNC(=O)CSc2nnc(-c3ccncc3)n2C)cc1	3	.	.	.	.	.
O=C(c1cc(-c2cccc(O)c2)on1)N1CCN(C(c2ccccc2)c2ccccc2)CC1	-2	84	4	80	28	5.2*
N#Cc1c(-c2ccccc2)c(-c2ccccc2)n(Cc2ccco2)c1NC(=O)c1cccs1	-10	.	.	.	.	.
SMILES	Ecoli WT expand	Lung fibro prol	Jurkat tox 60K	HUVEC inhibit	Ecoli tolC	H69AR growth 86K
O=C(CCSCCc1ccccn1)Nc1ccc(Br)cn1	19	102	.	93	.	99
CC1Cc2ccccc2N1S(=O)(=O)c1cccs1 (stereo not drawn)	0	93	-6	94	16	63
COc1cccc(NC(=O)CSc2nnc(-c3cccc(OC(C)C)c3)n2N)c1	-6	98	5	81	0	92
CN(C)/C=C/C(=O)c1ccc(N2CCN(c3ncc(C(F)(F)F)cc3Cl)CC2)cc1	8	52	.	2.3*	.	0.8*
CCc1ccc2oc(=O)cc(CN(C)Cc3ccccc3)c2c1	-7	83	6	104	100*	79
CCn1c(COc2ccc(C)cc2)nnc1SCC(=O)Nc1cc(OC)ccc1OC	-8	94	4	93	22	18*
CC1(C)Cc2c(sc3[nH]c(=S)n(Cc4ccco4)c(=O)c23)CO1	-9	88	.	80	8	30*
CCCCOc1ccc(C(=O)C(CN2CCOCC2)c2ccccc2)cc1 (stereo not drawn)	.	92	.	2.3*	.	1.0*
c1ccc2c(c1)[nH]c1c(N3CCSCC3)ncnc12	18	83	.	71	7	63
Cc1ccc(S(=O)(=O)N2CCCN(S(=O)(=O)c3ccc4c(c3)OCCO4)CC2)cc1	20	93	16	95	15	32*
Cn1nc(C(=O)Nc2c(-c3ccccc3)nc3sccn23)c2ccccc2c1=O	-6	40*	-5	41	-2	26*
CCCCOP(=O)(OCCCC)C1(NS(=O)(=O)c2ccccc2)C=CC(=O)c2ccccc21 (stereo not drawn)	-7	86	.	34	.	12*
OC1(c2ccc(F)cc2)CCN(Cc2nnnn2Cc2cccs2)CC1	5	100	0	90	9	90
CC(=O)Nc1nc(C)nc(-c2ccccc2OC(C)=O)n1	1	105	6	100	-16	103
CCCCN1C2=C(C(=O)CCC2)C(c2ccc(Cl)c(Cl)c2)C2=C1c1ccccc1C2=O (stereo not drawn)	-18	.	.	.	.	.
CCOC(=O)c1ccc2c(c1)NC(=O)C(N1CCN(c3ccc(OC)cc3)CC1)S2 (stereo not drawn)	-5	46*	-1	68	4	31*
C=CCn1c(SC(C)C(=O)NCc2ccc3c(c2)OCO3)nc2scc(-c3ccccc3)c2c1=O (stereo not drawn)	-19	94	.	74	.	34*
CCOc1ccc(CCNC(=O)C2CCN(c3nnc(-n4cccc4)s3)CC2)cc1	-2	108	.	110	.	91
CCc1ccc2c(c1)C1(NN=C(c3cccc4ccccc34)S1)C(=O)N2 (stereo not drawn)	.	34*	.	35	.	19*
O=C(C1CCCO1)N1CCN(c2ccc(F)cc2)CC1 (stereo not drawn)	.	98	.	93	.	98
COC(=O)c1ccc(CN2C(=O)c3ccccc3S2(=O)=O)cc1	-3	91	-3	104	10	100

From PubChem
